Key:
CYP2C9 = CYP2C9 (Homo sapiens, UniProt P11712); test: Inhibition of CYP2C9 in human liver microsomes at 10 uM preincubated for 10 mins followed by addition of NADPH and measured after 15 mins by LC-MS/MS analysis; assay type: ADME; conditions: time 25 min
Outline: (§1)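 Pooled human liver microsomes (0.253 mg/mL) with test compound at 10 µM and probe substrates: phenacetin (CYP1A2), diclofenac (CYP2C9), S-mephenytoin (CYP2C19), dextromethorphan (CYP2D6), midazolam (CYP3A4). 10 min preincubation at 37 °C, NADPH-regenerating system added, 15 min at 37 °C. Stopped with cold acetonitrile containing tolbutamide/labetalol internal standards, centrifuged, supernatant read by LC-MS/MS; % inhibition.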

[1] = Volume of distribution at steady state in Sprague dawley rat at 1 mg/kg, iv; assay type: ADME, organism-based; conditions: in vivo, read-out: Vdss
Outline: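 Single intravenous dose of 1 mg/kg to SD rats (n = 3 per group). Blood collected into heparinised tubes at specified times, centrifuged at 4 °C, and quantified by LC-MS/MS. Steady-state volume of distribution obtained by noncompartmental analysis.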

[2] = molecular target: Focal adhesion kinase 1 (Homo sapiens) (UniProt Q05397); test: Inhibition of recombinant GST-tagged full length human FAK expressed in baculovirus expression system at 1 uM measured by select screen assay
Outline: (§2)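 Single-concentration profiling at 1.0 µM in a 28-kinase SelectScreen panel; percent inhibition reported.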

[3] = Stability in human plasma assessed as compound remaining incubated for 60 mins by LC-MS/MS analysis; assay type: ADME, cell-free; conditions: read-out: Stability
Outline: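 Pooled frozen human plasma thawed at 37 °C, centrifuged to remove clots, pH adjusted to 7.4 if required. Spiked to 2 µM final (from 100 µM dosing solution), in duplicate, incubated at 37 °C in a water bath. Sampled at 0, 10, 30, 60 and 120 min, quenched with acetonitrile stop solution containing internal standards, centrifuged, and supernatant analysed by LC-MS/MS for percent remaining.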

KM12 [4] = test: Induction of apoptosis in human KM12 cells assessed as necrotic cells at 250 nM measured after 48 hrs by AnnexinV-FITC/PI staining based flowcytometry assay relative to control; assay type: functional
Outline: (§3)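 10^5 cells in Annexin V binding buffer stained with FITC-Annexin V and PI for 10 min at room temperature in the dark, diluted with PBS and analysed by flow cytometry (FITC 494/518 nm, PI 535/617 nm).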

[5] = MRT in Sprague dawley rat at 1 mg/kg, iv; assay type: ADME, organism-based; conditions: in vivo
Outline: (§4)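 Male-unspecified SD rats, n = 3 per group, single i.v. dose 1 mg/kg or oral 3 mg/kg. Blood drawn into heparin tubes at set times, centrifuged at 4 °C, plasma quantified by LC-MS/MS; noncompartmental parameters fitted.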

[6] = molecular target: Epidermal growth factor receptor (Homo sapiens) (UniProt P00533); test: Inhibition of recombinant GST-tagged human EGFR (668 to 1210) expressed in baculovirus expression system at 1 uM measured by select screen assay relative to control; outline: as §2
Sequence of Epidermal growth factor receptor (Homo sapiens) (P00533 whole entry): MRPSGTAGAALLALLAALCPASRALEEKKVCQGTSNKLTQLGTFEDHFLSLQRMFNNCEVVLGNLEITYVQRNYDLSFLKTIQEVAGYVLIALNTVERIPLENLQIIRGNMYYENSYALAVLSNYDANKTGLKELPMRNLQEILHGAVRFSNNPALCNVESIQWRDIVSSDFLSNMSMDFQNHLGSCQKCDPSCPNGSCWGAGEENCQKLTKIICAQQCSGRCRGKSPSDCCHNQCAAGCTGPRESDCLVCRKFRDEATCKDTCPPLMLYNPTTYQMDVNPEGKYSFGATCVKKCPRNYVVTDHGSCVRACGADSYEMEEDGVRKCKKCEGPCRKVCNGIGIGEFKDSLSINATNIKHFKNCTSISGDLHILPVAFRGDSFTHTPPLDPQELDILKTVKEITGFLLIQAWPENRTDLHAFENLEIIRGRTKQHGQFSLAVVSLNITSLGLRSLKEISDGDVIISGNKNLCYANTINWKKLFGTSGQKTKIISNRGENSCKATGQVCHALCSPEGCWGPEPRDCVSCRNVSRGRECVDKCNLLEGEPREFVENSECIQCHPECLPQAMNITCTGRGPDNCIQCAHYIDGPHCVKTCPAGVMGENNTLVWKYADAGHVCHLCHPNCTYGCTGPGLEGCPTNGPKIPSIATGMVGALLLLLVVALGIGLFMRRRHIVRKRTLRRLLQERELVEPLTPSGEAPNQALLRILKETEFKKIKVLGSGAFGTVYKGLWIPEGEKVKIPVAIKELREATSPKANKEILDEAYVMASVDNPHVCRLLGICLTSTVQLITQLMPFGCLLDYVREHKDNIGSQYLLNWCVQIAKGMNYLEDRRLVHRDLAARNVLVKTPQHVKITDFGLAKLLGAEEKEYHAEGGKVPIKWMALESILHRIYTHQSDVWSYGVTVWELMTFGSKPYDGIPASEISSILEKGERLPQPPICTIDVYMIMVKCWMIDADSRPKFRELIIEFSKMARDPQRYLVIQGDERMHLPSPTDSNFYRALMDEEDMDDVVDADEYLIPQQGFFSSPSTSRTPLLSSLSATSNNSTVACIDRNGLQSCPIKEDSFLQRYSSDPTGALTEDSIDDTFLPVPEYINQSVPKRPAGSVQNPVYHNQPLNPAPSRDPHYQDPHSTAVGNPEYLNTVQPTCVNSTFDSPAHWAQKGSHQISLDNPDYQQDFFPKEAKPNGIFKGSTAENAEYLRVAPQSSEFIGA

KM12 [7] = test: cells; conditions: Homo sapiens, KM12, 72 h
[8] = molecular target: Cyclin-dependent kinase 2 (Homo sapiens) (UniProt P24941); test: Inhibition of recombinant His-tagged human full length CDK2 expressed in baculovirus expression system at 1 uM measured by select screen assay relative to control; outline: as §2
KM12 [9] = test: Induction of apoptosis in human KM12 cells assessed as viable cells at 62.5 nM measured after 48 hrs by AnnexinV-FITC/PI staining based flowcytometry assay relative to control; assay type: functional; conditions: read-out: Activity; outline: as §3
KM12 [10] = test: Cell cycle arrest in human KM12 cells assessed as accumulation of cells at greater G1 phase at 500 nM measured after 48 hrs by AnnexinV-FITC/PI staining based flowcytometry method relative to control; assay type: functional
[11] = molecular target: RAF proto-oncogene serine/threonine-protein kinase (Homo sapiens) (UniProt P04049); test: Inhibition of recombinant GST-tagged human RAF1 expressed in baculovirus expression system at 1 uM measured by select screen assay relative to control; outline: as §2
Sequence of RAF proto-oncogene serine/threonine-protein kinase (Homo sapiens) (P04049 whole entry): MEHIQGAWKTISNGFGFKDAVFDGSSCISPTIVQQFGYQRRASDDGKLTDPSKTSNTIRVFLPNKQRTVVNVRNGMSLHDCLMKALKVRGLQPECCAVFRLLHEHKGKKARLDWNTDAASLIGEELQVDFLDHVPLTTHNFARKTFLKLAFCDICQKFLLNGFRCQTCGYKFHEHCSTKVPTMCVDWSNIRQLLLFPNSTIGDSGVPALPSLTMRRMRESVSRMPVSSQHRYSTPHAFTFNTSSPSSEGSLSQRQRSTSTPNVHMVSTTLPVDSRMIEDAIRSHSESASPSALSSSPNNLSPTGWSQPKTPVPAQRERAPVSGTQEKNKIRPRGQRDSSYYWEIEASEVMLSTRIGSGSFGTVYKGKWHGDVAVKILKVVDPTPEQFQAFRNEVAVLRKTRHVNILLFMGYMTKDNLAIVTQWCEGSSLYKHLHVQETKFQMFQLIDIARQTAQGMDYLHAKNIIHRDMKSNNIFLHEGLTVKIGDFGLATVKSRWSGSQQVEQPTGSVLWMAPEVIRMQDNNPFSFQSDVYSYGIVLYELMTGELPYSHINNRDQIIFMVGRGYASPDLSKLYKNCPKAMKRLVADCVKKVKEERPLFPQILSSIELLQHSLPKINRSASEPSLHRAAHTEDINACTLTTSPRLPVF

[12] = Oral bioavailability in Sprague dawley rat at 3 mg/kg; assay type: ADME, organism-based; conditions: in vivo; outline: as §4
CYP1A2 = CYP1A2 (Homo sapiens, UniProt P05177); test: Inhibition of CYP1A2 in human liver microsomes at 10 uM preincubated for 10 mins followed by addition of NADPH and measured after 15 mins by LC-MS/MS analysis; assay type: ADME; conditions: time 25 min; outline: as §1
KM12 [13] = test: Cell cycle arrest in human KM12 cells assessed as accumulation of cells at G2 phase at 62.5 nM measured after 48 hrs by AnnexinV-FITC/PI staining based flowcytometry method relative to control; assay type: functional
KM12 [14] = test: Cell cycle arrest in human KM12 cells assessed as accumulation of cells at G1 phase at 500 nM measured after 48 hrs by AnnexinV-FITC/PI staining based flowcytometry method relative to control; assay type: functional
[15] = molecular target: Serine/threonine-protein kinase B-raf (Homo sapiens) (UniProt P15056); test: Inhibition of recombinant GST-tagged human full length BRAF expressed in baculovirus expression system at 1 uM measured by select screen assay relative to control; outline: as §2
[16] = molecular target: ALK tyrosine kinase receptor (Homo sapiens) (UniProt Q9UM73); test: Inhibition of recombinant GST-tagged human ALK expressed in baculovirus expression system at 1 uM measured by select screen assay relative to control; outline: as §2
Sequence of ALK tyrosine kinase receptor (Homo sapiens) (Q9UM73 19-1620 limits assumed): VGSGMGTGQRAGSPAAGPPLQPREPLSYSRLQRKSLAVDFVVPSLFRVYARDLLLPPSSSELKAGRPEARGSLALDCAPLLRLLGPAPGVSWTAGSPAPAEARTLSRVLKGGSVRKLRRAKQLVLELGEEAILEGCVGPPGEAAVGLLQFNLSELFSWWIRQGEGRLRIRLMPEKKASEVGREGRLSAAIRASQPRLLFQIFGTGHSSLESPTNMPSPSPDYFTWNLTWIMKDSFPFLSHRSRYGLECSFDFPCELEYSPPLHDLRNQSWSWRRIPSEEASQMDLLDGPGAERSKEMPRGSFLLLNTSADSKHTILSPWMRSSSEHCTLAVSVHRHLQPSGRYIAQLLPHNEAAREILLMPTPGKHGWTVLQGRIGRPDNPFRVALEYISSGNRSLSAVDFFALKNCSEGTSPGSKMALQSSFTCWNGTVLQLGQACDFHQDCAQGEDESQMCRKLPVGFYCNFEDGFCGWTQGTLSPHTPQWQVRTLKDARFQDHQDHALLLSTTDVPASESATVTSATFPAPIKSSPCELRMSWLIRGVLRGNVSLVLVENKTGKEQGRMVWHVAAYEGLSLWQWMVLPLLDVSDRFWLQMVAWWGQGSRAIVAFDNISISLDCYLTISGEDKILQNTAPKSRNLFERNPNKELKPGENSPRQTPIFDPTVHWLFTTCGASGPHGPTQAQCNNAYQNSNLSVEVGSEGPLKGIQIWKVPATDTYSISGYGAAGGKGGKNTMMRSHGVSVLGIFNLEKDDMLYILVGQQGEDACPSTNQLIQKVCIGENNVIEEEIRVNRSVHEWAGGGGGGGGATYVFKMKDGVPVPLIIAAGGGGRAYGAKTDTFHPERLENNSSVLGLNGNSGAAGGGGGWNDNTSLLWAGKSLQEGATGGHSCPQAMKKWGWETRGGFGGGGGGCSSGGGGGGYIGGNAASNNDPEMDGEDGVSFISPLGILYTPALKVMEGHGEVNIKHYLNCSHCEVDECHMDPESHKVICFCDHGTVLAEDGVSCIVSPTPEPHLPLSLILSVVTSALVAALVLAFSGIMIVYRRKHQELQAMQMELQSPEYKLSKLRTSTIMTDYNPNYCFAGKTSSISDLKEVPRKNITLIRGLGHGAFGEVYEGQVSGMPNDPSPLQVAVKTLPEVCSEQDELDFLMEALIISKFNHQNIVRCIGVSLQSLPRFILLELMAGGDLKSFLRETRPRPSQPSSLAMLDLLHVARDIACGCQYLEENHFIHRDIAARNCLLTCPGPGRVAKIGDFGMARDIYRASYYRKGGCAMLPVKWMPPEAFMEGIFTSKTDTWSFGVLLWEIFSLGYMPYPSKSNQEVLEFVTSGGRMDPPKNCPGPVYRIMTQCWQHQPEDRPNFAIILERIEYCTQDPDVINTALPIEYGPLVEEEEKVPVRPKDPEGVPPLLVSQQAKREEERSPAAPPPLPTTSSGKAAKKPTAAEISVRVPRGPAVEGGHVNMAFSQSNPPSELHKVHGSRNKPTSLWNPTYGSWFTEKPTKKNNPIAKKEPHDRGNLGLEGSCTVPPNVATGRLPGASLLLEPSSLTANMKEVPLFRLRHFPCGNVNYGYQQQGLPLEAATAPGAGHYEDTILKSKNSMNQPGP

[17] = molecular target: Fibroblast growth factor receptor 1 (Homo sapiens) (UniProt P11362); test: Inhibition of recombinant His-tagged human FGFR1 expressed in baculovirus expression system at 1 uM measured by select screen assay relative to control; outline: as §2
KM12 [18] = test: Induction of apoptosis in human KM12 cells assessed as early apoptotic cells at 250 nM measured after 48 hrs by AnnexinV-FITC/PI staining based flowcytometry assay relative to control; assay type: functional
Outline: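 They were detached with trypsin, washed twice in PBS, and 10^5 cells were suspended in Annexin V binding buffer. Cells were stained with FITC-Annexin V and PI for 10 min at room temperature in the dark, diluted with PBS and analysed by flow cytometry.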

[19] = AUC (last) in Sprague dawley rat at 3 mg/kg, po; assay type: ADME, organism-based; design: time 0 - last, route oral, dose 3 mg/kg; conditions: in vivo
Outline: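 Blood was collected into heparin tubes at specified time points and centrifuged at once (4 °C, 4000 rpm, 20 min). Plasma levels were quantified by LC-MS/MS. Parameters came from noncompartmental analysis.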

[20] = molecular target: Tyrosine-protein kinase BTK (Homo sapiens) (UniProt Q06187); test: Inhibition of recombinant His-tagged full length human BTK expressed in baculovirus expression system at 1 uM measured by select screen assay relative to control; outline: as §2
Sequence of Tyrosine-protein kinase BTK (Homo sapiens) (Q06187 whole entry): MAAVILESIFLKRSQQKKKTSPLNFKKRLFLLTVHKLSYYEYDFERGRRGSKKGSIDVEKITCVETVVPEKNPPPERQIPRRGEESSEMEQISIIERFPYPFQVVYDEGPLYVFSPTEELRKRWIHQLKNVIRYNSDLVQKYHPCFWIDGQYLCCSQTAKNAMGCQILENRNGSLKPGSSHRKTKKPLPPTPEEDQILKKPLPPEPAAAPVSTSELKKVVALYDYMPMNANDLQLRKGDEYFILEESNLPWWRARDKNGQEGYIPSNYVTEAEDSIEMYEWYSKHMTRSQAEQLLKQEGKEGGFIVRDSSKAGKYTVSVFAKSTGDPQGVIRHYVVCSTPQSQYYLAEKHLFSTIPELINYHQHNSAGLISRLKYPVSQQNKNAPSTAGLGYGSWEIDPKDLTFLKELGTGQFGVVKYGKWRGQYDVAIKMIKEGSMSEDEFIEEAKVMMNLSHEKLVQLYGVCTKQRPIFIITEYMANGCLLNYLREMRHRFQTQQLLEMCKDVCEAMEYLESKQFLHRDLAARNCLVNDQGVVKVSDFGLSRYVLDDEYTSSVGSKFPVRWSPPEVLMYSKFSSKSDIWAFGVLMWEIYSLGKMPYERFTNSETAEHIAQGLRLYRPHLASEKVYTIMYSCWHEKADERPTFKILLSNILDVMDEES

[21] = Tmax in Sprague dawley rat at 3 mg/kg, po; assay type: ADME, organism-based; conditions: in vivo
Outline: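 Male/female status not given; SD rats (n = 3 per group) dosed orally at 3 mg/kg as a single dose. Blood taken into heparin tubes at set time points and centrifuged at 4 °C. Plasma levels quantified by LC-MS/MS; noncompartmental parameters fitted.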

KM12 [22] = test: Cell cycle arrest in human KM12 cells assessed as accumulation of cells at greater G1 phase at 250 nM measured after 48 hrs by AnnexinV-FITC/PI staining based flowcytometry method relative to control; assay type: functional
KM12 [23] = test: Cell cycle arrest in human KM12 cells assessed as accumulation of cells at G1 phase at 125 nM measured after 48 hrs by AnnexinV-FITC/PI staining based flowcytometry method relative to control; assay type: functional

Sequence of CYP2C9 (P11712 whole entry): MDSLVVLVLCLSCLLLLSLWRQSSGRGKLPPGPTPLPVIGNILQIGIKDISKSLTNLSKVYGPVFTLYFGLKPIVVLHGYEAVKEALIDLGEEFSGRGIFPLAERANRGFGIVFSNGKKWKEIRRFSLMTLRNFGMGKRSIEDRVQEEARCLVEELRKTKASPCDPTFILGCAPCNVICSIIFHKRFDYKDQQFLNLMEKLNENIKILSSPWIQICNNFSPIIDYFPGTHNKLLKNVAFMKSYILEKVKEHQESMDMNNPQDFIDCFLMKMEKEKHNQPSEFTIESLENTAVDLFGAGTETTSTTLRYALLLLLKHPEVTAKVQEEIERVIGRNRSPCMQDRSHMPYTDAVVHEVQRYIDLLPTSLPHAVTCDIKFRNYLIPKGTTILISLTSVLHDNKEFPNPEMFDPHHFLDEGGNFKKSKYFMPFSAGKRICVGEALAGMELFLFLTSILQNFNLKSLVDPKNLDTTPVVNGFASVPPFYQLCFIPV

## CN1CCN(c2ccc(C(=O)Nc3n[nH]c4c3CN(Cc3cc(F)cc(F)c3)C4(C)C)cc2)CC1
CYP2C9
  inhibition at 0.25 h, 10 µM: 16%
[1]
  Vd: 0.892 L/kg
[2]
  inhibition: 51%
[3]
  remaining at 1 h: 99.2%
KM12 [4]
  Activity: 0.04%
[5]
  MRT: 1.85 h
[6]
  inhibition: 4%
KM12 [7]
  IC50: 82 nM
[8]
  inhibition: 3%
KM12 [9]
  viability at 0.0625 µM: 70.5%
KM12 [10]
  Activity: 1.57%
[11]
  inhibition: 11%
[12]
  bioavailability: 44.3%
CYP1A2
  inhibition at 0.25 h, 10 µM: 12.9%
KM12 [13]
  Activity: 15.8%
KM12 [14]
  Activity: 73.9%
[15]
  inhibition: 3%
[16]
  inhibition: 82%
[17]
  inhibition: 60%
KM12 [18]
  Activity: 32.95%
[19]
  AUC(0-t): 2700 ng·h/mL
[20]
  inhibition: 35%
[21]
  Tmax: 1.67 h
KM12 [22]
  Activity: 1.26%
KM12 [23]
  Activity: 56.6%
